In ChEMBL document CHEMBL1671664 (2009):
In brackets after ≈: the same amount, converted by molar mass. Activity calls are given as the source filed them. The rule behind the calls is not given here.

Experiments:
[1] = Antimicrobial activity against Salmonella enterica serovar Corvallis isolate s2064 harboring ParC QRDR mutant gene by agar dilution method; type: functional, Salmonella enterica subsp. enterica serovar Corvallis
[2] = Antimicrobial activity against qnrA-positive Salmonella enterica serovar Mbandaka isolate s2093 harboring ParC QRDR mutant gene by agar dilution method; type: functional, Salmonella enterica subsp. enterica serovar Mbandaka
[3] = Antimicrobial activity against Salmonella enterica serovar Mbandaka isolate s2159 harboring ParC QRDR mutant gene by agar dilution method; type: functional, Salmonella enterica subsp. enterica serovar Mbandaka
[4] = system: Salmonella typhimurium; test: Antimicrobial activity against qnrS-positive Salmonella enterica serovar Typhimurium isolate s2425 harboring wild type ParC gene by agar dilution method; type: functional, Salmonella enterica subsp. enterica serovar Typhimurium
[5] = Antimicrobial activity against qnrS-positive Salmonella enterica serovar Braenderup isolate s2856 harboring ParC QRDR mutant gene by agar dilution method; type: functional, Salmonella enterica subsp. enterica serovar Braenderup
[6] = Antimicrobial activity against qnrS-positive Salmonella enterica serovar Corvallis isolate s2017 harboring ParC QRDR mutant gene by agar dilution method; type: functional, Salmonella enterica subsp. enterica serovar Corvallis
[7] = Antimicrobial activity against qnrS-positive Salmonella enterica serovar Corvallis isolate s2052 harboring ParC QRDR mutant gene by agar dilution method; type: functional, Salmonella enterica subsp. enterica serovar Corvallis
[8] = Antimicrobial activity against qnrS-positive Salmonella enterica serovar Montevideo isolate s2209 harboring ParC QRDR mutant gene by agar dilution method; type: functional, Salmonella enterica subsp. enterica serovar Montevideo
[9] = Antimicrobial activity against Salmonella enterica serovar Montevideo isolate s2317 harboring ParC QRDR mutant gene by agar dilution method; type: functional, Salmonella enterica subsp. enterica serovar Montevideo
[10] = Antimicrobial activity against qnrS-positive Salmonella enterica serovar Virginia isolate s2219 harboring ParC QRDR mutant gene by agar dilution method; type: functional, Salmonella enterica subsp. enterica serovar Virginia
[11] = Antimicrobial activity against qnrS-positive Salmonella enterica serovar Stanley isolate s2018 harboring ParC QRDR mutant gene by agar dilution method; type: functional, Salmonella enterica subsp. enterica serovar Stanley
[12] = system: Salmonella typhimurium; test: Antimicrobial activity against qnrS-positive Salmonella enterica serovar Typhimurium isolate s2705 harboring wild type ParC gene by agar dilution method; type: functional, Salmonella enterica subsp. enterica serovar Typhimurium
[13] = Antimicrobial activity against Salmonella enterica serovar Stanley isolate s2043 harboring ParC QRDR mutant gene by agar dilution method; type: functional, Salmonella enterica subsp. enterica serovar Stanley
[14] = Antimicrobial activity against qnrS-positive Salmonella enterica serovar Montevideo isolate s2944 harboring ParC QRDR mutant gene by agar dilution method; type: functional, Salmonella enterica subsp. enterica serovar Montevideo
[15] = system: Escherichia coli; test: Antimicrobial activity against Escherichia coli DH5[alpha] transformed with Salmonella enterica serovar Corvallis isolate s2017 plasmid encoded qnrS and Parc QRDR Thre57Ser mutant gene by agar dilution method; type: functional
In short: (§1)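 E. coli DH5α transformed by electroporation with qnr-carrying plasmid DNA from donor Salmonella isolates; transformants selected on LB agar with 0.03 μg/ml ciprofloxacin, qnr confirmed by multiplex PCR. MICs to ciprofloxacin and nalidixic acid by agar dilution.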

[16] = system: Escherichia coli; test: Antimicrobial activity against Escherichia coli DH5[alpha] transformed with Salmonella enterica serovar Typhimurium isolate s2425 plasmid encoded qnrS and Parc gene by agar dilution method; type: functional; in short: as §1
[17] = Antimicrobial activity against Salmonella enterica serovar Braenderup isolate s2906 harboring ParC QRDR mutant gene by agar dilution method; type: functional, Salmonella enterica subsp. enterica serovar Braenderup
[18] = system: Salmonella typhimurium; test: Antimicrobial activity against Salmonella enterica serovar Typhimurium isolate s2878 harboring wild type ParC gene by agar dilution method; type: functional, Salmonella enterica subsp. enterica serovar Typhimurium
[19] = system: Escherichia coli; test: Antimicrobial activity against Escherichia coli DH5[alpha] transformed with Salmonella enterica serovar Virginia isolate s2219 plasmid encoded qnrS and Parc QRDR Thre57Ser mutant gene by agar dilution method; type: functional; in short: as §1
[20] = system: Escherichia coli; test: Antimicrobial activity against Escherichia coli DH5[alpha] transformed with Salmonella enterica serovar Corvallis isolate s2052 plasmid encoded qnrS and Parc QRDR Thre57Ser mutant gene by agar dilution method; type: functional; in short: as §1
[21] = system: Salmonella typhimurium; test: Antimicrobial activity against Salmonella enterica serovar Typhimurium isolate SL1344 harboring wild type ParC gene by agar dilution method; type: functional, Salmonella enterica subsp. enterica serovar Typhimurium
[22] = system: Escherichia coli; test: Antimicrobial activity against Escherichia coli DH5[alpha] transformed with Salmonella enterica serovar Montevideo isolate s2209 plasmid encoded qnrS and Parc QRDR Thre57Ser mutant gene by agar dilution method; type: functional; in short: as §1
[23] = system: Escherichia coli; test: Antimicrobial activity against Escherichia coli DH5[alpha] transformed with Salmonella enterica serovar Montevideo isolate s2944 plasmid encoded qnrS and Parc QRDR Thre57Ser mutant gene by agar dilution method; type: functional; in short: as §1
[24] = system: Escherichia coli; test: Antimicrobial activity against Escherichia coli DH5[alpha] transformed with Salmonella enterica serovar Typhimurium isolate s2705 plasmid encoded qnrS and Parc gene by agar dilution method; type: functional; in short: as §1
[25] = system: Salmonella enterica subsp. enterica serovar Montevideo; test: Drug uptake in qnrS-positive Salmonella enterica serovar Montevideo isolate s2209 harboring ParC QRDR mutant gene in presence of CCCP; type: functional
In short: (§2)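 Cell suspensions preincubated with 100 μM CCCP before substrate addition. Ciprofloxacin accumulation read by fluorescence (ex 311/em 447 nm), Hoechst 33342 by fluorescence (ex 355/[…]), at 10 min. Expressed relative to S. Typhimurium SL1344. Differences tested by Student t test (P < 0.05).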

[26] = system: Salmonella enterica subsp. enterica serovar Mbandaka; test: Drug uptake in qnrA-positive Salmonella enterica serovar Mbandaka isolate s2093 harboring ParC QRDR mutant gene in presence of CCCP; type: functional; in short: as §2

Row | SMILES | MIC [1] [µg/mL] | MIC [2] [µg/mL] | MIC [3] [µg/mL] | MIC [4] [µg/mL] | MIC [5] [µg/mL] | MIC [6] [µg/mL] | MIC [7] [µg/mL] | MIC [8] [µg/mL] | MIC [9] [µg/mL] | MIC [10] [µg/mL] | MIC [11] [µg/mL] | MIC [12] [µg/mL] | MIC [13] [µg/mL] | MIC [14] [µg/mL] | MIC [17] [µg/mL] | MIC [18] [µg/mL] | MIC [21] [µg/mL] | other results
1 | C[C@H]1COc2c(N3CCN(C)CC3)c(F)cc3c(=O)c(C(=O)O)cn1c23.C[C@H]1COc2c(N3CCN(C)CC3)c(F)cc3c(=O)c(C(=O)O)cn1c23.O [LEVOFLOXACIN] | 0.06 | 1 | 0.06 | 1 | 1 | 1 | 0.5 | 1 | 0.06 | 1 | 1 | 1 | 0.06 | 1 | – | – | – | –
2 | CCn1cc(C(=O)O)c(=O)c2cc(F)c(N3CCNCC3)cc21 [NORFLOXACIN] | 0.06 (≈ 0.188 µM) | 16 (≈ 50.1 µM) | 0.125 (≈ 0.391 µM) | 2 (≈ 6.26 µM) | 2 (≈ 6.26 µM) | 2 (≈ 6.26 µM) | 1 (≈ 3.13 µM) | 2 (≈ 6.26 µM) | 0.125 (≈ 0.391 µM) | 2 (≈ 6.26 µM) | 2 (≈ 6.26 µM) | 2 (≈ 6.26 µM) | 0.125 (≈ 0.391 µM) | 2 (≈ 6.26 µM) | – | – | – | –
3 | CCn1cc(C(=O)O)c(=O)c2ccc(C)nc21 [NALIDIXIC ACID] | 4 (≈ 17.2 µM) | 16 (≈ 68.9 µM) | 4 (≈ 17.2 µM) | 16 (≈ 68.9 µM) | 16 (≈ 68.9 µM) | 16 (≈ 68.9 µM) | 16 (≈ 68.9 µM) | 32 (≈ 138 µM) | 4 (≈ 17.2 µM) | 32 (≈ 138 µM) | 16 (≈ 68.9 µM) | 16 (≈ 68.9 µM) | 4 (≈ 17.2 µM) | 16 (≈ 68.9 µM) | 4 (≈ 17.2 µM) | 16 (≈ 68.9 µM) | 4 (≈ 17.2 µM) | MIC [15]: 8 µg/mL (≈ 34.4 µM); MIC [16]: 8 µg/mL (≈ 34.4 µM); MIC [19]: 8 µg/mL (≈ 34.4 µM); MIC [20]: 8 µg/mL (≈ 34.4 µM); MIC [22]: 8 µg/mL (≈ 34.4 µM); MIC [23]: 8 µg/mL (≈ 34.4 µM); MIC [24]: 8 µg/mL (≈ 34.4 µM)
4 | COc1c(N2C[C@@H]3CCCN[C@@H]3C2)c(F)cc2c(=O)c(C(=O)O)cn(C3CC3)c12 [MOXIFLOXACIN] | 0.06 (≈ 0.149 µM) | 0.5 (≈ 1.25 µM) | 0.125 (≈ 0.311 µM) | – | – | – | 2 (≈ 4.98 µM) | – | 0.06 (≈ 0.149 µM) | – | – | – | 0.06 (≈ 0.149 µM) | – | – | – | – | –
5 | O=C(O)c1cn(C2CC2)c2cc(N3CCNCC3)c(F)cc2c1=O [CIPROFLOXACIN] | 0.015 (≈ 0.0453 µM) | 4 (≈ 12.1 µM) | 0.008 (≈ 0.0241 µM) | 0.5 (≈ 1.51 µM) | 0.5 (≈ 1.51 µM) | 0.25 (≈ 0.754 µM) | 0.5 (≈ 1.51 µM) | 0.5 (≈ 1.51 µM) | 0.015 (≈ 0.0453 µM) | 0.5 (≈ 1.51 µM) | 0.5 (≈ 1.51 µM) | 0.5 (≈ 1.51 µM) | 0.015 (≈ 0.0453 µM) | 0.5 (≈ 1.51 µM) | 0.015 (≈ 0.0453 µM) | 0.03 (≈ 0.0905 µM) | 0.06 (≈ 0.181 µM) | Drug uptake [25]: inactive; Drug uptake [26]: inactive
6 | CC1COc2c(N3CCN(C)CC3)c(F)cc3c(=O)c(C(=O)O)cn1c23 (stereo unspecified) [OFLOXACIN] | 0.03 (≈ 0.083 µM) | 1 (≈ 2.77 µM) | 0.125 (≈ 0.346 µM) | 2 (≈ 5.53 µM) | 2 (≈ 5.53 µM) | 2 (≈ 5.53 µM) | 1 (≈ 2.77 µM) | 2 (≈ 5.53 µM) | 0.125 (≈ 0.346 µM) | 2 (≈ 5.53 µM) | 2 (≈ 5.53 µM) | 2 (≈ 5.53 µM) | 0.125 (≈ 0.346 µM) | 2 (≈ 5.53 µM) | – | – | – | –
